Bioassay records deposited in PubChem by several laboratories.
This is a sample that favours compounds with a hit; in the whole collection about 2.9% have one here.
SUMO Mot1 rescue: inhibitors of SUMOylation pathway: yeast Mot1-301 growth rescue | 320,000 tested, 1% active | growth rescue, % at 18.8 µM | S. cerevisiae Mot1-301 growth rescue, ATP luminescence, 38.5C; percent above DMSO median, 100 means doubled;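 active = every valid replicate shows activation above 250% relative to neutral control wells; inactive = the rest, any valid replicate at or below 250%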;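 also: OY570 slx delta 5 strain wells were the positive control but not used for scaling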
IMP-1 inh: blocks Pseudomonas aeruginosa IMP-1 metallo-beta-lactamase; inhibition, % at 5.6 µM; purified IMP-1, nitrocefin hydrolysis, epi-absorbance fluorescence; AID 1556; 290,000 tested, 0.45% active;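 active = inhibition above the mean plus 3 SD of all compounds in the same screening run, cut at about 4.5% in these data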;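 also: 0% = IMP-1 with DMSO and 100% = DMSO wells lacking enzyme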
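System: purified IMP-1; amount: IMP-1 0.2 nM before substrate addition; compound: single dose, 5.6 µM; times: 25 °C, 15 min preincubation, 25 min reaction; signal: Epi-absorbance via hydrolysed-nitrocefin quenching of white-plate fluorescence, 480/530 nm, EDTA stop; benchmarks: DMSO with and without IMP-1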
NALP3 yeast inh: blocks the NALP3 inflammasome reconstituted in yeast; 330,000 tested, 0.39% active; Yeast reconstituted NLRP3/ASC/caspase-1, beta-gal luminescence, 24 h; inhibition, % at 10 µM;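 active = inhibition of 50% or more; inactive = inhibition below 50%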;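 also: plate controls were induced DMSO wells for no effect and uninduced yeast grown without galactose for full effect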
PolyA inhibitor: inhibitors of polyadenylation in S. cerevisiae; S. cerevisiae SKY197-pL101 polyadenylation reporter, beta-gal luminescence; efflux-impaired pdr1/pdr3 knockout yeast; score 100 = 6 SD above DMSO; activity score, % at 12 µM; 300,000 tested, 0.02% active;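 active = lowest replicate activity score at least 50, where 100 means six control SD above control mean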;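 also: yeast exposed to compound for 9 h at 30 °C; higher score means more reporter readthrough which indicates perturbed polyadenylation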
NALP1 inh: NALP1 inhibition; S. cerevisiae NALP1/ASC/caspase-1 growth, X-gal OD620, 72 h; inhibition, % at 10 µM; 280,000 tested, 0.61% active; AID 2071; in the data active = inhibition mostly above about 24%, no sharp cut-off; inactive = mostly below about 32%
VIM-2 inhibitor: blocks Pseudomonas aeruginosa VIM-2 metallo-beta-lactamase | purified VIM-2, nitrocefin hydrolysis, epi-absorbance fluorescence | inhibition, % at 5.6 µM | 290,000 tested, 0.89% active | AID 1527;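 active = inhibition above the mean of all tested compounds plus 3 SD, cutoff set per screening run, cut at about 7.5% in these data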;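 also: red hydrolysis product quenches plate fluorescence so inhibitors raise well fluorescence; 0% = enzyme with DMSO and 100% = DMSO without enzyme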
Mot1 SUMO dose: yeast SUMO pathway inhibition in dose response; shares compounds with SUMO Mot1 rescue; S. cerevisiae Mot1-301 galactose growth, ATP luminescence, 24 h; -100 = growth of slx-deleted rescue strain; growth activity, percent, % at 42 µM; 2,300 tested, under 10 active;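 active = Signal drops as the depositor expects, and the fitted half-maximal dose is no more than ten times the top valid tested dose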;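 also: more negative values mean stronger growth rescue toward the control strain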
Numbers without * were called inactive; · = not tested or not shown; + = active, no number; [ ] = another dose, or the depositor's remark.

SMILES	SUMO Mot1 rescue	IMP-1 inh	NALP3 yeast inh	PolyA inhibitor	NALP1 inh	VIM-2 inhibitor	Mot1 SUMO dose
CCc1cc2c(=O)c(-c3nc4ccccc4n3C)c(C)oc2c(CN2CCOCC2)c1O	520*	-2	4	17	32	-2	-1
CCOc1ccc(OCCOCCn2ccnc2)cc1	-16	0	7	-2	10	-1	·
CCCc1nn2c(=O)cc(CSCC(=O)Nc3cccc(OC)c3)nc2s1	-8	-1	19	10	25	0	·
CN(C)S(=O)(=O)c1cccc(NC(=S)N/N=C/c2ccc(O)c(O)c2O)c1	·	-2	·	-16	-16	1	·
Cc1ccccc1C(=O)/C=C1\NC(=O)CS1	368*	-1	26	19	8	-2	-1[21 µM]
S=c1[nH]ccn1-c1cccc(Cl)c1	479*	-3	1	4	9	0	-1
CCOc1ccc(/C(O)=C2/C(=O)C(=O)N(c3ccccn3)C2c2ccc(F)cc2)c(C)c1 (stereo unspecified)	-20	-4	8	17	-4	-1	·
Fc1cccc(F)c1-c1nc(-c2ccncc2)no1	952*	-1	14	2	16	0	0
Cc1ccccc1NC(=O)COC(=O)C1C2CC3OC(=O)C1C3C2 (stereo unspecified)	474*	-2	14	-5	13	-2	1
COc1cccc(C(=O)N2CCN(S(=O)(=O)Cc3ccccc3)CC2)c1OC	530*	-4	-17	0	3	-3	0
CC(C)(C)c1ccc(C(=O)NCCC(=O)NCc2cccs2)cc1	-7	0	19	-1	21	-2	·
Cn1nccc1C(=O)OCC(=O)Nc1ccccc1Cl	·	-2	16	5	24	-1	·
O=[N+]([O-])c1ccc2c(c1Nc1ccccc1Cl)=NC1(CCCCC1)N=2	17	-3	26	13	-17	-2	·
CCOc1ccc(C2(C)CC(=O)N(C)C2=O)cc1 (stereo unspecified)	-3	-4	17	7	7	0	·
COc1ccc(C2Nc3cc(OC)ccc3-n3cccc32)cc1 (stereo unspecified)	-17	-1	-3	0	1	1	·
COc1cc(/C=N/NC(=O)c2ccncc2)ccc1OC(=O)c1ccco1	404*	-3	-18	-17	-21	-2	0
COc1ccc(C2NC(=O)c3ccccc3O2)cc1OC (stereo unspecified)	4	-1	11	9	-10	-2	·
C=CCn1c(COc2cccc3ccc(C)nc23)nnc1SCC(N)=O	6	-2	-1	-4	25	4	·
CNC(=O)c1ccccc1S(=O)c1ccccc1COC(C)=O (stereo unspecified)	384*	-4	8	-14	·	-4	0
O=C(OCCN1C(=O)c2ccccc2C1=O)c1ccco1	-8	0	12	2	6	1	·
CCCn1nc(C(=O)NNC(=O)c2cc(S(=O)(=O)NC)ccc2Br)c2ccccc2c1=O	549*	·	16	-13	·	·	-1
COc1ccc(-c2cc(=O)oc3cc(OCC(=O)N4C[C@H]5C[C@@H](C4)c4cccc(=O)n4C5)ccc23)cc1	-12	-1	10	-1	10	2	·
CC1CCCC(N2C(=O)NC(NC(=O)c3ccco3)(C(F)(F)F)C2=O)C1C (stereo unspecified)	510*	-2	-3	24	-9	1	-1
O=C(COC(=O)c1cccc(Br)c1)Nc1ccc2[nH]c(=O)[nH]c2c1	510*	·	10	-11	·	·	0
CC1CCCC(C)N1C(=O)CSc1nnnn1-c1cccc2c1CCCC2 (stereo unspecified)	414*	-3	13	-8	0	-2	0
SMILES	SUMO Mot1 rescue	IMP-1 inh	NALP3 yeast inh	PolyA inhibitor	NALP1 inh	VIM-2 inhibitor	Mot1 SUMO dose
COc1cc(/C=N/NC(=O)c2cccnc2)ccc1OCC(=O)N1CCOCC1	768*	-3	10	22	28	-2	0
Brc1ccc(-c2cn3cccnc3n2)cc1	662*	-1	40	·	·	2	-1
COc1ccc(C(=O)NCc2cnn(C)c2C)cc1OC1CCN(C(C)C)CC1	468	-2	13	-11	11	-2	·
O=C(O)CSCC(=O)Nc1ccccc1SCCS(=O)(=O)c1ccc(Cl)cc1	53	-4	·	-1	-1	-2	·
Cc1ccc(N(C(=O)Cn2nnc3ccccc32)C(C(=O)NC2CCCCC2)c2cn(C)nc2C)cc1 (stereo unspecified)	835*	-5	-15	2	-4	-1	0[21 µM]
CN(C)C(=O)c1c2c(nc3ccccc13)CCCC2	+	-3	-12	14	10	-4	0
O=C(Nc1ccc2nc(-c3cccs3)[nH]c2c1)c1cccs1	7	-2	-6	2	13	-2	·
CC(C)C[C@@H](CO)N1CCN(Cc2cccnc2)CCC1=O	621*	-4	2	-6	0	-2	0
COc1ccc(-c2cc(=O)c3cc(O)ccc3o2)cc1	554*	-2	39	0	-6	-2	0
O=C(CSc1nnc(NC(=O)Cc2ccccc2)s1)NCC1CCCO1 (stereo unspecified)	257	-1	16	10	20	-1	·
CCCS(=O)(=O)N1CCCC(C(=O)Oc2ccc(C)c(C)c2)C1 (stereo unspecified)	-12	-2	8	-12	10	-2	·
COC(=O)c1ccncc1C(=O)Nc1ccc(Oc2ncc(C(F)(F)F)cc2Cl)cc1	369*	-3	17	-5	4	-4	-1
CCn1c(SCc2nc3ccccc3[nH]2)nnc1-c1cccnc1	635*	-2	8	-9	2	-5	0
Cc1cc(C)cc(NC(=O)CS(=O)(=O)c2ccccc2)c1	368*	-1	28	5	9	-1	0
Cc1cc(=O)c(C(=O)O)cn1Nc1ccc(Cl)cc1	+	-2	17	15	13	1	0
Cc1nc2ccc(NC(=O)c3ccc(S(=O)(=O)N4CCOCC4)cc3)cc2s1	+	-6	4	1	40	-2	0
CCn1cnc2cc(NC(=O)c3cccs3)ccc21	69	-2	23	19	-20	-6	·
O=C(Cc1ccc(Cl)cc1)N/N=C/c1ccncc1	3	-4	10	0	0	0	·
OC(COc1ccccc1)Cn1c2ccccc2c2ccccc21 (stereo unspecified)	374*	-3	22	-12	22	0	-1
CN(C)S(=O)(=O)N1CCc2ccccc21	-22	1	5	5	·	-2	·
Nc1nc(-c2ccc(Cl)cc2)nc(-c2ccc(Cl)cc2)n1	942*	1	8	-4	·	2	0
